Test results: paper PMC3229844 (Chemmedchem, 2011)
Read-outs that look alike come from different tables or passages of the source. Values belong to the molecule of their own block, whether it stands above or below them. Square brackets hold non-standard residues; d marks the D form. Side chains are listed from the residue outwards. Peptide text beside a SMILES is read from it. * marks the point of attachment. DOTA = O=C(O)CN1CCN(CC(=O)O)CCN(CC(=O)*)CCN(CC(=O)O)CC1; 2Nal = N[C@@H](Cc1ccc2ccccc2c1)C(=O)O; dNMeOrn = CN[C@H](CCCN)C(=O)O; 4Amb = NCc1ccc(C(=O)O)cc1

Legend:
[1] = target: T1, CXCR4 (Homo sapiens, UniProt P61073); type: binding; settings: Table 1; mean±SD of three experiments except values greater than 100 nM
T1 sequence (P61073 whole entry): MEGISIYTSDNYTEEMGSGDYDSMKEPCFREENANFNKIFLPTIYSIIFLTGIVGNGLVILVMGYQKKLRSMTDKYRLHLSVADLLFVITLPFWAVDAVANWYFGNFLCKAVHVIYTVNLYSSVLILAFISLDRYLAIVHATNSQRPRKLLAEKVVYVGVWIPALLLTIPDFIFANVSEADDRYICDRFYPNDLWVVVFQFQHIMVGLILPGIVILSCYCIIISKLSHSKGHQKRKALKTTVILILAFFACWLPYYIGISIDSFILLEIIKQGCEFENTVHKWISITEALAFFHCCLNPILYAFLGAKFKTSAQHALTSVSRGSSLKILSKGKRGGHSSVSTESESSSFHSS

[2] = Biodistribution of [68Ga]2 c in OH1 tumor-bearing nude mice; type: in vivo; settings: nude, mouse, tumor / muscle, total radioactivity, Tumor/Muscle ratio, Blockade, 1 h p.i. (n=4), in the presence of 50 μg cyclo-(D-Tyr 1-Arg 2-Arg 3-Nal 4-Gly 5), OH1 mice
Method in brief: (§1)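 Tracer: 68Ga-labeled test compound, given alone or co-injected with 50 μg competitor, in nude mice bearing OH-1 human small-cell lung cancer xenografts. Animals were sampled at 60 and 120 min post-injection. Organ and tumour activity was expressed as %ID g−1, and tumour/muscle ratios were derived.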

[3] = tested on: OH-1 human small-cell lung cancer xenografts; experiment: as above; type: in vivo
Method in brief: as §1

[4] = tested on: OH-1 human small-cell lung cancer xenografts; experiment: PET imaging of CXCR4 expression in tumor-bearing nude mice; type: in vivo
[5] = target: T1, CXCR4; settings: value taken from the literature; cited from earlier work
[6] = 1 h p.i. (n=4), in the presence of 50 μg cyclo-(D-Tyr 1-Arg 2-Arg 3-Nal 4-Gly 5), OH1 mice

IC50 [1]: 44 ± 4 nM
Molecule: CN1C(=O)[C@@H](Cc2ccc(O)cc2)NC(=O)CNC(=O)[C@H](Cc2ccc3ccccc3c2)NC(=O)[C@H](CCCNC(=N)N)NC(=O)[C@H]1CCCNC(=O)c1ccc(CNC(=O)CN2CCN(CC(=O)O)CCN(CC(=O)O)CCN(CC(=O)O)CC2)cc1 [2 b] (cyclo([dY][dNMeOrn]([4Amb-DOTA])R[2Nal]G))

tissue to tissue ratio at 1 h [2]: 3.45 ± 1.45
Blockade, Adrenal glands [3, 6]: 0.87±0.32 %ID g^−1
Blockade, Blood [3, 6]: 2.50±0.64 %ID g^−1
Blockade, Heart [3, 6]: 1.38±0.52 %ID g^−1
Blockade, Intestine [3, 6]: 1.00±0.32 %ID g^−1
Blockade, Kidney [3, 6]: 7.19±1.83 %ID g^−1
Blockade, Liver [3, 6]: 2.27±0.59 %ID g^−1
Blockade, Lung [3, 6]: 3.25±1.06 %ID g^−1
Blockade, Muscle [3, 6]: 0.58±0.21 %ID g^−1
Blockade, Pancreas [3, 6]: 0.75±0.19 %ID g^−1
Blockade, Spleen [3, 6]: 1.03±0.40 %ID g^−1
Blockade, Stomach [3, 6]: 1.40±0.30 %ID g^−1
Blockade, Tumor [3, 6]: 1.88±0.30 %ID g^−1
Biodistribution, Adrenal glands ([3]; 1 h p.i. (n=8), OH1 mice): 0.83±0.55 %ID g^−1
Biodistribution, Blood ([3]; 1 h p.i. (n=8), OH1 mice): 1.08±0.27 %ID g^−1
Biodistribution, Heart ([3]; 1 h p.i. (n=8), OH1 mice): 0.60±0.16 %ID g^−1
Biodistribution, Intestine ([3]; 1 h p.i. (n=8), OH1 mice): 0.45±0.11 %ID g^−1
Biodistribution, Kidney ([3]; 1 h p.i. (n=8), OH1 mice): 3.06±0.63 %ID g^−1
Biodistribution, Liver ([3]; 1 h p.i. (n=8), OH1 mice): 1.85±0.24 %ID g^−1
Biodistribution, Lung ([3]; 1 h p.i. (n=8), OH1 mice): 1.41±0.26 %ID g^−1
Biodistribution, Muscle ([3]; 1 h p.i. (n=8), OH1 mice): 0.38±0.09 %ID g^−1
Biodistribution, Pancreas ([3]; 1 h p.i. (n=8), OH1 mice): 0.30±0.07 %ID g^−1
Biodistribution, Spleen ([3]; 1 h p.i. (n=8), OH1 mice): 0.69±0.09 %ID g^−1
Biodistribution, Stomach ([3]; 1 h p.i. (n=8), OH1 mice): 0.72±0.26 %ID g^−1
Biodistribution, Tumor ([3]; 1 h p.i. (n=8), OH1 mice): 6.16±1.16 %ID g^−1
tumor to organ ratios ([3]; 1 h post-injection): High tumor to organ ratios
Biodistribution, Adrenal glands ([3]; 2 h p.i. (n=3), OH1 mice): 0.50±0.15 %ID g^−1
Biodistribution, Blood ([3]; 2 h p.i. (n=3), OH1 mice): 0.58±0.14 %ID g^−1
Biodistribution, Heart ([3]; 2 h p.i. (n=3), OH1 mice): 0.29±0.10 %ID g^−1
Biodistribution, Intestine ([3]; 2 h p.i. (n=3), OH1 mice): 0.36±0.04 %ID g^−1
Biodistribution, Kidney ([3]; 2 h p.i. (n=3), OH1 mice): 2.07±0.46 %ID g^−1
Biodistribution, Liver ([3]; 2 h p.i. (n=3), OH1 mice): 1.48±0.31 %ID g^−1
Biodistribution, Lung ([3]; 2 h p.i. (n=3), OH1 mice): 2.85±2.69 %ID g^−1
Biodistribution, Muscle ([3]; 2 h p.i. (n=3), OH1 mice): 0.28±0.17 %ID g^−1
Biodistribution, Pancreas ([3]; 2 h p.i. (n=3), OH1 mice): 0.21±0.02 %ID g^−1
Biodistribution, Spleen ([3]; 2 h p.i. (n=3), OH1 mice): 0.65±0.25 %ID g^−1
Biodistribution, Stomach ([3]; 2 h p.i. (n=3), OH1 mice): 0.46±0.12 %ID g^−1
Biodistribution, Tumor ([3]; 2 h p.i. (n=3), OH1 mice): 4.63±1.54 %ID g^−1
tumor uptake on co-injection of competitor ([4]; co-injection of 50 μg AMD3100 per mouse (data not shown)): significantly reduced
tumor uptake on co-injection of competitor ([4]; co-injection of 50 μg cyclo-(-D-Tyr 1-Arg 2-Arg 3-Nal 4-Gly 5) per mouse): significantly reduced
accumulation in CXCR4-expressing tumors ([4]; nude mice bearing OH-1 human small-cell lung cancer xenografts): accumulated in high levels
Molecule: CN1C(=O)[C@@H](Cc2ccc(O)cc2)NC(=O)CNC(=O)[C@H](Cc2ccc3ccccc3c2)NC(=O)[C@H](CCCNC(=N)N)NC(=O)[C@H]1CCCNC(=O)c1ccc(CNC(=O)CN2CCN(CC(=O)O)CCN(CC(=O)O)CCN(CC(=O)O)CC2)cc1 [[^68Ga]2 c, metal not drawn] (cyclo([dY][dNMeOrn]([4Amb-DOTA])R[2Nal]G))

Molecule: cyclo-(-D-Tyr 1-Arg 2-Arg 3-Nal 4-Gly 5) [1 a]
IC50 [5]: 4.3 ± 1.2 nM
